In assay [1] the target is Tissue-type plasminogen activator (Homo sapiens, UniProt P00750). The assay is described as follows: Inhibition of recombinant tPA. The method in brief: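 Recombinant tPA, approx. 5 mU, in Tris pH 8.3, is preincubated with inhibitor for 15 min at 37 °C. S-2288 is then added at 1.25 mM (Km 1 mM). Absorbance change is read at 405 nm, in duplicate, and IC50 comes from a four-parameter logistic fit.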

Assay [2] is described as follows: Inhibition of bovine trypsin. On the set-up: species or system Bos taurus. The method in brief:
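Bovine trypsin, approx. 5 mU, is preincubated with inhibitor for 15 min at 37 °C. BAPNA substrate is then added at 425 µM (Km 1 mM) in Tris pH 8.2. The pNA release rate is read at 405 nm, duplicate wells, and IC50 comes from a four-parameter logistic fit.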

In assay [3] the target is Thrombin and urokinase-type plasminogen activator (Homo sapiens) (UniProt P00734+P00749). The assay is described as follows: Selectivity index, IC50 for human thrombin/IC50 for human uPA. The class given is protein assay.
The species entered for assay [4] is Homo sapiens. The assay is described as follows: Selectivity index, IC50 for recombinant tPA/IC50 for human uPA.
The target in a further assay is Prothrombin (Homo sapiens, UniProt P00734). The assay is described as follows: Inhibition of human thrombin. The method in brief: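 Thrombin from human plasma, approx. 5 mU, in Tris pH 8.3, with a 15-min 37 °C inhibitor preincubation. […] Initial rate is read at 405 nm, duplicates, and IC50 is obtained by four-parameter logistic fitting.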
A further assay addresses Plasminogen (Homo sapiens, UniProt P00747). The assay is described as follows: Inhibition of human plasmin. The method in brief:
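Plasmin from human plasma, approx. 5 mU, in Tris pH 7.4, with a 15-min 37 °C inhibitor preincubation. […] Initial rate is read at 405 nm, in duplicate, and IC50 is obtained by four-parameter logistic fitting.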

In assay [5] the target is Urokinase-type plasminogen activator (Homo sapiens, UniProt P00749). The assay is described as follows: Inhibition of human uPA.
The species named for assay [6] is Homo sapiens. The assay is described as follows: Selectivity index, IC50 for human plasmin/IC50 for human uPA.
A short description of assay [7]: Selectivity index, IC50 for bovine trypsin/IC50 for human uPA.
Assay [8] addresses Coagulation factor X (Bos taurus) (UniProt P00743). The assay is described as follows: Inhibition of bovine F10a at 250 uM.
Assay [9] is described as follows: Selectivity index, IC50 for bovine F10a/IC50 for human uPA.
The target in the next assay is Coagulation factor X (Bos taurus, UniProt P00743). The assay is described as follows: Inhibition of bovine F10a.

Each structure is given as a SMILES string.

As a reminder, the IC50 is the concentration needed to halve the response being measured. For orientation: inhibition means how much of the control response was suppressed.

Tissue-type plasminogen activator, sequence (P00750 whole entry): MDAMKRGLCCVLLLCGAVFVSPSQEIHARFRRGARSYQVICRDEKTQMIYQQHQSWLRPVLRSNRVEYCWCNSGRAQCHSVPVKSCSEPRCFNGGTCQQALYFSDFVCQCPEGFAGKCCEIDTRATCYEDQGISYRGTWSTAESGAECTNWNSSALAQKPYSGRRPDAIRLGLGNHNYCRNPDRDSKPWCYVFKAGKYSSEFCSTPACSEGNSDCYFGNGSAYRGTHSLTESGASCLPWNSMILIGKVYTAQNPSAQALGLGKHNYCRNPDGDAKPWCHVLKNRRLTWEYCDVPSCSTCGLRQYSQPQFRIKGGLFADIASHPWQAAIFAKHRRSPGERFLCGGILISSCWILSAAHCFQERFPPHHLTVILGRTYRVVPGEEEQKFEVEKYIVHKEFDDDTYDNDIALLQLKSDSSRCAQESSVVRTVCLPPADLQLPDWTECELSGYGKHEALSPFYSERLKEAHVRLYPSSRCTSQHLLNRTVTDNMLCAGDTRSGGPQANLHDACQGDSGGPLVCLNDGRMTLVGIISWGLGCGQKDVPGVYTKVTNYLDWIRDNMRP
Plasminogen, sequence (P00747 97-580 limits assumed): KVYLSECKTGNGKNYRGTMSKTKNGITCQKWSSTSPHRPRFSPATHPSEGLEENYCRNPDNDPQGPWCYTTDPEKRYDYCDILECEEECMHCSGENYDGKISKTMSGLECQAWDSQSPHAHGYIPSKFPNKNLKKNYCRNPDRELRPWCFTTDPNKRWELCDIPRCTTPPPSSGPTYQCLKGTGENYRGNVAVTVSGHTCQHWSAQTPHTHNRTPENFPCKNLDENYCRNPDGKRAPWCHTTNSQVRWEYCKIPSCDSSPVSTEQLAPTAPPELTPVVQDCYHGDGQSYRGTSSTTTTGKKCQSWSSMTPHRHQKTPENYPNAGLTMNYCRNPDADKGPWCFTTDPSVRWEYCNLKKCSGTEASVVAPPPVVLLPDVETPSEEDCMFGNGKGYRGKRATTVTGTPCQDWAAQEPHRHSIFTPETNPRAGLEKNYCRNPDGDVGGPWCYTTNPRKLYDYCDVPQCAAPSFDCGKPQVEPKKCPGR
Plasminogen, sequence (P00747 581-810 limits assumed): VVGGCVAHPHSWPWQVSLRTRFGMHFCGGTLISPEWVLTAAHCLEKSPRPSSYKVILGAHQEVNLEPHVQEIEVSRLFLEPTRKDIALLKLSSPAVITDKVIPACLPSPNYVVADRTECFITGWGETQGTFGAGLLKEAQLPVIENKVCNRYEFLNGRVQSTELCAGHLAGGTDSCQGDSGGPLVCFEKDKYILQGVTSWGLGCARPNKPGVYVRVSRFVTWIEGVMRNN
Coagulation factor X, sequence (P00743 41-180 limits assumed): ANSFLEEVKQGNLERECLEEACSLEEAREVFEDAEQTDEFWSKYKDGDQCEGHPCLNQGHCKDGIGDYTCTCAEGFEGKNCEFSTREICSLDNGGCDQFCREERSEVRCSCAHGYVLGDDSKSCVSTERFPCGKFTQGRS
Coagulation factor X, sequence (P00743 234-492 limits assumed): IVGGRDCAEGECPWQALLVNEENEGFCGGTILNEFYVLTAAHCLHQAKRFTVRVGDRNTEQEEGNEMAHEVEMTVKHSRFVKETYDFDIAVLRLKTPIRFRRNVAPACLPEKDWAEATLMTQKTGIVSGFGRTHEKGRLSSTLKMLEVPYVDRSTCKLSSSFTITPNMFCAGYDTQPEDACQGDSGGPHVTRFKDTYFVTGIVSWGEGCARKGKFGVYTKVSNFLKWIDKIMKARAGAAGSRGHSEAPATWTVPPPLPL
Coagulation factor X (Bos taurus), sequence (P00743 41-180 limits assumed): as the sequence (P00743 41-180 limits assumed) above
Coagulation factor X (Bos taurus), sequence (P00743 234-492 limits assumed): as the sequence (P00743 234-492 limits assumed) above

With `C[C@H](NC(=O)[C@@H](CO)NC(=O)C1C2CC3CC(C2)CC1C3)C(=O)NC(Cc1ccc(NC(=N)N)cc1)P(=O)(Oc1ccccc1)Oc1ccccc1` (stereo partly specified), the IC50 in [1] was 8600 nM; in assay [2], 160 nM; against Prothrombin, 6000 nM; against Plasminogen, 5000 nM; in assay [5], 8 nM. The Selectivity index was 750 in assay [3], 1000 in the assay listed under Homo sapiens [4], 600 in the assay listed under Homo sapiens [6] and 20 in [7]. Besides, the inhibition in assay [8] stood at 62%.
With `C[C@H](NC(=O)[C@@H](CO)NC(=O)OCc1ccccc1)C(=O)NC(Cc1ccc(N=C(N)N)cc1)P(=O)(Oc1ccccc1)Oc1ccccc1` (stereo partly specified), the IC50 in [1] was 4600 nM; at Prothrombin, 20000 nM; on Plasminogen, 2000 nM; in [5] it was 4.3 nM.
As for `Cc1ccccc1C(=O)N[C@H](CO)C(=O)N[C@@H](C)C(=O)NC(Cc1ccc(NC(=N)N)cc1)P(=O)(Oc1ccccc1)Oc1ccccc1` (stereo partly specified), the IC50 turned out to be 5500 nM in [1]; 140 nM in assay [2]; 15900 nM on Prothrombin; 7200 nM against Plasminogen; 5 nM in assay [5]. Besides, the Selectivity index in [3] was 3200; in the assay listed under Homo sapiens [4], 1100; in the assay filed under Homo sapiens [6], 1400; in assay [7], 30. Also, the inhibition in [8] was 57%.
On to `C[C@H](NC(=O)[C@@H](CO)NS(=O)(=O)Cc1ccccc1)C(=O)NC(Cc1ccc(NC(=N)N)cc1)P(=O)(Oc1ccccc1)Oc1ccccc1` (stereo partly specified), for which the IC50 in assay [1] was 280 nM; in assay [2] it was 310 nM; against Prothrombin it was 770 nM; against Plasminogen, 37 nM; in assay [5] it was 3.5 nM; against Coagulation factor X, 33000 nM. Besides, the Selectivity index is 9400 in assay [9]; 220 in assay [3]; 80 in the assay filed under Homo sapiens [4]; 11 in the assay listed under Homo sapiens [6]; 90 in assay [7].
Regarding `C[C@H](NC(=O)[C@@H](CO)NC(=O)c1ccccc1)C(=O)NC(Cc1ccc(N=C(N)N)cc1)P(=O)(Oc1ccccc1)Oc1ccccc1` (stereo partly specified), the IC50 in assay [1] is 15000 nM; at Prothrombin it was 22000 nM; against Plasminogen it was 15000 nM; in [5] it was 5 nM.
For the compound `COc1ccc(S(=O)(=O)N[C@H](CO)C(=O)N[C@@H](C)C(=O)NC(Cc2ccc(NC(=N)N)cc2)P(=O)(Oc2ccccc2)Oc2ccccc2)cc1` (stereo partly specified), the IC50 in [1] amounted to 4300 nM; in assay [2] it was 360 nM; at Prothrombin, 1670 nM; on Plasminogen, 1700 nM; in [5], 5.8 nM; at Coagulation factor X, 100000 nM. The Selectivity index was determined as 19000 in [9]; 288 in [3]; 740 in the assay filed under Homo sapiens [4]; 293 in the assay filed under Homo sapiens [6]; 60 in [7].
As for `C[C@H](NC(=O)[C@@H](CO)NS(=O)(=O)c1ccc(C#N)cc1)C(=O)NC(Cc1ccc(N=C(N)N)cc1)P(=O)(Oc1ccccc1)Oc1ccccc1` (stereo partly specified), the IC50 in assay [1] came out at 6600 nM; at Prothrombin, 7500 nM; against Plasminogen, 900 nM; in assay [5], 6.2 nM.
Turning to `Cc1ccc(C(=O)N[C@H](CO)C(=O)N[C@@H](C)C(=O)NC(Cc2ccc(NC(=N)N)cc2)P(=O)(Oc2ccccc2)Oc2ccccc2)cc1` (stereo partly specified), the IC50 in assay [1] is 16000 nM; in [2] it was 160 nM; against Prothrombin, 67000 nM; at Plasminogen, 5000 nM; in assay [5], 7 nM. In addition, the Selectivity index came to 9600 in [3], 2300 in the assay filed under Homo sapiens [4], 700 in the assay filed under Homo sapiens [6] and 23 in assay [7]. For the same compound, the inhibition in [8] worked out at 53%.
Compound `C[C@H](NC(=O)[C@@H](CO)NC(=O)OCc1ccccc1)C(=O)NC(CCCNC(=N)N)P(=O)(Oc1ccccc1)Oc1ccccc1` (stereo partly specified) registered an IC50 against Coagulation factor X of 65000 nM.
On to `C[C@H](NC(=O)[C@@H](CO)NS(=O)(=O)c1ccc(C#N)cc1)C(=O)NC(Cc1ccc(NC(=N)N)cc1)P(=O)(Oc1ccccc1)Oc1ccccc1` (stereo partly specified), for which the IC50 in assay [2] is 440 nM. Moreover, the Selectivity index is 1200 in assay [3], 1100 in the assay filed under Homo sapiens [4], 145 in the assay filed under Homo sapiens [6] and 70 in [7]. In [8], this compound came in with an inhibition of 53%.
Take `C[C@H](NC(=O)[C@@H](CO)NC(=O)c1cccs1)C(=O)NC(Cc1ccc(NC(=N)N)cc1)P(=O)(Oc1ccccc1)Oc1ccccc1` (stereo partly specified): the Selectivity index was determined as 5000 in assay [3], 1900 in the assay listed under Homo sapiens [4], 1400 in the assay filed under Homo sapiens [6] and 40 in assay [7].
In [2], `C[C@H](NC(=O)[C@@H](CO)NS(=O)(=O)c1cccc2ccccc12)C(=O)NC(Cc1ccc(NC(=N)N)cc1)P(=O)(Oc1ccccc1)Oc1ccccc1` (stereo partly specified) returned an IC50 of 280 nM. For the same compound, the Selectivity index in assay [9] worked out at 16600; in assay [3], 1000; in the assay listed under Homo sapiens [4], 760; in the assay filed under Homo sapiens [6], 155; in assay [7], 50.
In the case of `C[C@H](NC(=O)[C@@H](CO)NS(=O)(=O)c1cccs1)C(=O)NC(Cc1ccc(NC(=N)N)cc1)P(=O)(Oc1ccccc1)Oc1ccccc1` (stereo partly specified), in assay [2], the IC50 is 98 nM. Also, the Selectivity index in [3] was 2800; in the assay filed under Homo sapiens [4], 2300; in the assay listed under Homo sapiens [6], 1000; in assay [7], 65. In assay [8], this compound had an inhibition of 68%.
On to `C[C@H](NC(=O)[C@@H](CO)NS(=O)(=O)c1cccs1)C(=O)NC(Cc1ccc(N=C(N)N)cc1)P(=O)(Oc1ccccc1)Oc1ccccc1` (stereo partly specified), for which the IC50 in assay [1] was determined as 3400 nM; against Prothrombin, 4300 nM; on Plasminogen, 1540 nM; in assay [5], 1.5 nM.
In the case of `C[C@H](NC(=O)[C@@H](CO)NS(=O)(=O)c1ccccc1)C(=O)NC(Cc1ccc(NC(=N)N)cc1)P(=O)(Oc1ccccc1)Oc1ccccc1` (stereo partly specified), the IC50 in assay [1] was found to be 3100 nM; in [2], 160 nM; against Prothrombin, 4900 nM; on Plasminogen, 1900 nM; in assay [5] it was 2.6 nM. The Selectivity index in assay [3] was found to be 1900; in the assay listed under Homo sapiens [4] it was 1200; in the assay filed under Homo sapiens [6], 740; in [7], 60. Moreover, the inhibition in assay [8] worked out at 64%.
Compound `C[C@H](NC(=O)[C@@H](CO)NC(=O)c1ccccc1)C(=O)NC(Cc1ccc(NC(=N)N)cc1)P(=O)(Oc1ccccc1)Oc1ccccc1` (stereo partly specified) registered an IC50 in [2] of 400 nM. Further, the Selectivity index came out at 5400 in assay [3], 3000 in the assay filed under Homo sapiens [4], 3000 in the assay filed under Homo sapiens [6] and 80 in [7]. Further, the inhibition in assay [8] was determined as 45%.
As for `C[C@H](NC(=O)[C@@H](CO)NS(=O)(=O)c1cccc2ccccc12)C(=O)NC(Cc1ccc(N=C(N)N)cc1)P(=O)(Oc1ccccc1)Oc1ccccc1` (stereo partly specified), the IC50 in [1] was determined as 4400 nM; on Prothrombin, 6000 nM; at Plasminogen, 990 nM; in assay [5] it was 5.8 nM; at Coagulation factor X, 96000 nM.
With `Cc1cccc(C)c1C(=O)N[C@H](CO)C(=O)N[C@@H](C)C(=O)NC(Cc1ccc(NC(=N)N)cc1)P(=O)(Oc1ccccc1)Oc1ccccc1` (stereo partly specified), the IC50 in assay [1] amounted to 3600 nM; in assay [2], 220 nM; against Prothrombin it was 6300 nM; at Plasminogen, 4200 nM; in assay [5], 6 nM. For the same compound, the Selectivity index was determined as 1000 in [3], 600 in the assay listed under Homo sapiens [4], 700 in the assay filed under Homo sapiens [6] and 40 in assay [7]. Besides, the inhibition in [8] came to 62%.
With `C[C@H](NC(=O)[C@@H](CO)NC(=O)OCc1ccccc1)C(=O)NC(CCCN=C(N)N)P(=O)(Oc1ccccc1)Oc1ccccc1` (stereo partly specified), the Selectivity index in assay [9] worked out at 1100; in [3], 8; in the assay filed under Homo sapiens [4], 40; in the assay filed under Homo sapiens [6], 300.
On to `Cc1cccc(C(=O)N[C@H](CO)C(=O)N[C@@H](C)C(=O)NC(Cc2ccc(NC(=N)N)cc2)P(=O)(Oc2ccccc2)Oc2ccccc2)c1` (stereo partly specified), for which the IC50 in [2] turned out to be 160 nM. For the same compound, the Selectivity index stood at 7700 in assay [3], 4000 in the assay filed under Homo sapiens [4], 1800 in the assay filed under Homo sapiens [6] and 40 in assay [7]. This compound showed an inhibition in assay [8] of 56%.
Take `Cc1cccc(C(=O)N[C@H](CO)C(=O)N[C@@H](C)C(=O)NC(Cc2ccc(N=C(N)N)cc2)P(=O)(Oc2ccccc2)Oc2ccccc2)c1` (stereo partly specified): the IC50 in [1] is 18000 nM; against Prothrombin it was 34000 nM; against Plasminogen, 8000 nM; in [5] it was 4.4 nM.

(Values after ChEMBL document CHEMBL1149362, “Diphenyl phosphonate inhibitors for the urokinase-type plasminogen activator: optimization of the P4 position” (J Med Chem, 2006).)
